Laboratory results from ChEMBL document CHEMBL1221399, “Antitumor Agents. 282. 2'-(R)-O-acetylglaucarubinone, a quassinoid from Odyendyea gabonensis as a potential anti-breast and anti-ovarian cancer agent” (J Nat Prod, 2010).
In brackets after ≈: the same amount, converted by molar mass. Activity calls are given as the source filed them.

Experiments:
[1] = system: KB; assay: Cytotoxicity against human KB cells; assay type: functional; conditions: read-out: ED50 (the source's name)
Outline: (§1)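 Human tumour cell lines DU145, A549, KB and multidrug-resistant KB-VIN were exposed to the quassinoids, with paclitaxel as reference. ED50 was the mean concentration giving 50% effect under the defined assay condition, reported in µM.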

[2] = Cytotoxicity against human KBVIN cells; assay type: functional; conditions: read-out: ED50 (the source's name); outline: as §1
[3] = system: A549; assay: Cytotoxicity against human A549 cells; assay type: functional; conditions: read-out: ED50 (the source's name); outline: as §1
[4] = system: DU-145; assay: Cytotoxicity against human DU145 cells; assay type: functional; conditions: read-out: ED50 (the source's name); outline: as §1
[5] = Growth inhibition of human KBVIN cells at 10 ug/ml; assay type: functional; conditions: read-out: GI
[6] = system: Mus musculus; assay: Reduction of mammary gland ductal branching in […]/p53-deficient C57BL/6/129/Sv mouse model at 0.1 mg/kg, ip daily for 5 days measured post last dose by immunohistochemistry; assay type: functional, organism-based; design: dose 0.1 mg/kg
Outline: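 Three-month-old Brca1/p53 conditional mutant mice (mixed C57BL/6 and 129/Sv background) dosed i.p. daily for 5 days, with vehicle controls. Fourth-pair mammary glands are whole-mounted, fixed in Carnoy's 3 h and stained overnight with carmine alum. Ductal branching points are scored against vehicle-treated mice, significance by two-tailed t-test.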

[7] = system: Mus musculus; assay: Reduction of mammary gland ductal branching in […]/p53-deficient C57BL/6/129/Sv mouse model at 0.1 mg/kg, ip daily for 7 days measured post last dose by immunohistochemistry; assay type: functional
Outline: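 Three-month-old Brca1/p53 conditional mutant mice (Cre, mixed C57BL/6 and 129/Sv background) given […] daily for 7 days. Dose is drawn from a 1 mg/mL DMSO stock, 10 µL mixed with 30 µL 40% PEG and 60 µL 0.9% NaCl at dosing. Controls get vehicle. Fourth-pair glands are whole-mounted, Carnoy-fixed 3 h and carmine alum-stained overnight. Branching points are counted relative to vehicle, two-tailed t-test.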

[8] = system: MCF7; assay: Cytotoxicity against human MCF7 cells; assay type: functional, cell-based
[9] = system: SK-BR-3; assay: Cytotoxicity against human SK-BR-3 cells; assay type: functional, cell-based
[10] = Cytotoxicity against human HeyA8 cells; assay type: functional, cell-based; conditions: HEY A8
[11] = system: MDA-MB-468; assay: Cytotoxicity against human MDA-MB-468 cells; assay type: functional, cell-based
[12] = system: BT-474; assay: Cytotoxicity against human BT474 cells; assay type: functional, cell-based
[13] = Cytotoxicity against human MSPC1 cells; assay type: functional, cell-based
[14] = Cytotoxicity against human 2774-C10 cells; assay type: functional, cell-based
[15] = Cytotoxicity against human HOC7 cells; assay type: functional, cell-based
[16] = system: MCF7; assay: Cytotoxicity against human MCF7 cells overexpressing HER2; assay type: functional, cell-based
[17] = system: MDA-MB-231; assay: Cytotoxicity against human MDA-MB-231 cells; assay type: functional, cell-based

CC[C@@](C)(OC(C)=O)C(=O)O[C@H]1C(=O)O[C@@H]2C[C@H]3C(C)=CC(=O)[C@@H](O)[C@]3(C)[C@H]3[C@@]4(O)OC[C@]32[C@@H]1[C@@H](C)[C@H]4O
EC50 [1]: 70 nM
EC50 [2]: 440 nM
EC50 [3]: 70 nM
EC50 [4]: 70 nM

CC[C@](C)(OC(C)=O)C(=O)O[C@H]1C(=O)O[C@@H]2C[C@H]3C(C)=C[C@H](O)[C@@H](O)[C@]3(C)[C@H]3[C@@]4(O)OC[C@]32[C@@H]1[C@@H](C)[C@H]4O
inhibition of growth at 10 µg/mL [5]: < 50%
EC50 [1]: 670 nM
EC50 [3]: 3600 nM
EC50 [4]: 830 nM

COC(=O)[C@@]12OC[C@]34[C@H]([C@@H](O)[C@@H]1O)[C@@]1(C)CC(=O)C(O)=C(C)[C@@H]1C[C@H]3OC(=O)[C@H](OC(=O)/C=C(\C)C(C)C)[C@@H]24
inhibition [6]: Active
inhibition [7]: Active

CC[C@](C)(OC(C)=O)C(=O)O[C@H]1C(=O)O[C@@H]2C[C@H]3C(C)=CC(=O)[C@@H](O)[C@]3(C)[C@H]3[C@@]4(O)OC[C@]32[C@@H]1[C@@H](C)[C@H]4O [2'-ACETOXY-GLAUCARUBINONE]
IC50 [8]: 8.13 µg/mL (≈ 15.2 µM)
EC50 [1]: 50 nM
IC50 [9]: 0.014 µg/mL (≈ 0.0261 µM)
IC50 [10]: < 0.01 µg/mL
IC50 [11]: 0.016 µg/mL (≈ 0.0298 µM)
EC50 [2]: 420 nM
IC50 [12]: 28.4 µg/mL (≈ 52.9 µM)
IC50 [13]: < 0.01 µg/mL
EC50 [3]: 60 nM
EC50 [4]: 40 nM
IC50 [14]: < 0.01 µg/mL
IC50 [15]: < 0.01 µg/mL
IC50 [16]: 0.013 µg/mL (≈ 0.0242 µM)
IC50 [17]: 0.077 µg/mL (≈ 0.144 µM)

CCC(C)C(=O)O[C@H]1C(=O)O[C@@H]2C[C@H]3C(C)=CC(=O)[C@@H](O)[C@]3(C)[C@H]3[C@]4(O)OC[C@]32[C@@H]1[C@@H](C)[C@H]4O (stereo not given in full) [AILANTHINONE]
EC50 [1]: 180 nM
EC50 [2]: 370 nM
EC50 [3]: 130 nM
EC50 [4]: 90 nM

CCC(C)C(=O)O[C@H]1C(=O)O[C@@H]2C[C@H]3C(C)=C[C@H](O)[C@@H](O)[C@]3(C)[C@H]3[C@@]4(O)OC[C@]32[C@@H]1[C@@H](C)[C@H]4O (stereo not given in full) [EXCELSIN]
inhibition of growth at 10 µg/mL [5]: < 50%
EC50 [1]: 4300 nM
EC50 [3]: 16000 nM
EC50 [4]: 4700 nM

CC[C@](C)(O)C(=O)O[C@H]1C(=O)O[C@@H]2C[C@H]3C(C)=CC(=O)[C@@H](O)[C@]3(C)[C@H]3[C@@]4(O)OC[C@]32[C@@H]1[C@@H](C)[C@H]4O [GLAUCARUBINONE]
EC50 [1]: 440 nM
EC50 [2]: 1240 nM
EC50 [3]: 880 nM
EC50 [4]: 470 nM

CC(=O)O[C@H]1C(=O)[C@@]2(C)[C@H]([C@H](OC(=O)c3ccccc3)[C@]3(O)C[C@H](OC(=O)[C@H](O)[C@@H](NC(=O)c4ccccc4)c4ccccc4)C(C)=C1C3(C)C)[C@]1(OC(C)=O)CO[C@@H]1C[C@@H]2O [PACLITAXEL]
EC50 [1]: 7 nM
EC50 [2]: > 1000 nM
EC50 [3]: 8 nM
EC50 [4]: 3 nM
